Activity calls are given as the source filed them. No cut-off for these calls is given here.
Experiments:
[1] = test system: Canis familiaris; assay: Inhibition of histamine stimulated gastric acid secretion in adult mongrel dogs at dose 2 mg/kg given orally; format: functional; settings: Canis lupus familiaris, Stomach, route oral
Procedure, shortened: (§1)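 Dogs with Heidenhain pouches, 12–18 kg, fasted 18 h. Compound given iv in 3 mL or by gavage in 5 mL of 0.4% methylcellulose/saline, 1 h after infusion start. 30-min collections titrated. Summed 3-h AO against the same dog's control AO gives % inhibition. Usually one dog per compound.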

[2] = test system: Canis familiaris; assay: Inhibition of histamine stimulated gastric acid secretion in mongrel dogs following 4 mg/kg p.o. administration.; format: functional; settings: Canis lupus familiaris, Stomach, route oral; procedure, shortened: as §1
[3] = test system: Canis familiaris; assay: Inhibition of histamine stimulated gastric acid secretion in adult mongrel dogs at dose 5 mg/kg given intravenously; format: functional; settings: Canis lupus familiaris, Stomach, route intravenous; procedure, shortened: as §1
[4] = test system: Canis familiaris; assay: Inhibition of histamine stimulated gastric acid secretion in adult mongrel dogs at dose 8 mg/kg given orally; format: functional; settings: Canis lupus familiaris, Stomach, route oral; procedure, shortened: as §1
[5] = species: Rattus norvegicus; assay: Oral gastric cytoprotective activity in the rat against ethanol-induced lesions; format: functional; settings: Stomach
Procedure, shortened: (§2)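 Rats fasted and water-deprived for 20 h. Compound given orally, 1–30 mg/kg in 0.4% methylcellulose/saline, 30 min before 1 mL absolute ethanol po. Killed 1 h after ethanol. Linear hemorrhagic lesion lengths totalled per stomach, expressed as group mean. ED50 by linear regression.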

[6] = test system: Rattus norvegicus; assay: Gastric antisecretory activity in the pylorus-ligated rat and the reduction in acid output was measured after 4 hr by intraperitoneal (ip) administration of 40 mg/kg dose.; format: functional
Procedure, shortened: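 Male Charles River CD rats, 150–200 g, fasted 24 h. Pylorus ligated under Brevital anesthesia. 40 mg/kg given ip in 2.5% Tween 80 at ligation. Stomach contents collected at 4 h and titrated with 0.1 N NaOH to pH 7.0. % inhibition from mean AO, 6 treated vs 8 control rats. Student's t test.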

[7] = test system: Canis familiaris; assay: Inhibition of histamine stimulated gastric acid secretion in adult mongrel dogs at dose 0.1 mg/kg given intravenously; format: functional; settings: Canis lupus familiaris, Stomach, route intravenous; procedure, shortened: as §1
[8] = test system: Canis familiaris; assay: Inhibition of histamine stimulated gastric acid secretion in adult mongrel dogs at dose 1 mg/kg given intravenously; format: functional; settings: Canis lupus familiaris, Stomach, route intravenous; procedure, shortened: as §1
[9] = test system: Canis familiaris; assay: Inhibition of histamine stimulated gastric acid secretion in adult mongrel dogs at dose 2 mg/kg given intravenously; format: functional; settings: Canis lupus familiaris, Stomach, route intravenous; procedure, shortened: as §1
[10] = test system: Canis familiaris; assay: Effective dose against histamine stimulated gastric acid secretion in adult mongrel dogs given intravenously; value ranges from 0.01-1.19; format: functional; settings: Canis lupus familiaris, Stomach, iv
[11] = test system: Canis familiaris; assay: Effective dose against histamine stimulated gastric acid secretion in adult mongrel dogs given orally; value ranges from 2.1-14.0; format: functional; settings: Canis lupus familiaris, Stomach, po
[12] = species: Rattus norvegicus; assay: Oral gastric cytoprotective activity in the rat against ethanol-induced lesions was evaluated; settings: Stomach
[13] = test system: Canis familiaris; assay: Inhibition of histamine stimulated gastric acid secretion in adult mongrel dogs at dose 4 mg/kg given orally; format: functional; settings: Canis lupus familiaris, Stomach, route oral; procedure, shortened: as §1
[14] = species: Canis familiaris; assay: Relative potency was calculated; value ranges from 0.1-2.1; format: functional, Canis lupus familiaris
[15] = species: Rattus norvegicus; assay: Oral gastric cytoprotective activity in the rat against ethanol-induced lesions was evaluated; NA=Inactive.; format: functional, organism-based; settings: Stomach; procedure, shortened: as §2
[16] = test system: Canis familiaris; assay: Effective dose against histamine stimulated gastric acid secretion in adult mongrel dogs given orally; format: functional; settings: Canis lupus familiaris, Stomach, po

Compound	inhibition in vivo at 2 mg/kg [1]	inhibition in vivo at 4 mg/kg [2]	inhibition in vivo at 5 mg/kg [3]	inhibition in vivo at 8 mg/kg [4]	ED50 [5]	inhibition in vivo at 40 mg/kg [6]	inhibition in vivo at 0.1 mg/kg [7]	inhibition in vivo at 1 mg/kg [8]	inhibition in vivo at 2 mg/kg [9]	ED50 [10]	ED50 [11]	ED50 [12]	inhibition in vivo at 4 mg/kg [13]	Relative potency [14]	ED50 [15]	ED50 [16]
Cc1nc2c(OCCc3ccccc3)cccn2c1CC#N	0%	47%	95%	89%	6 mg/kg	70%										
Cc1nc2c(OCc3ccccc3)cccn2c1CC#N	20%	42%	99%	77%	3 mg/kg	98%	49%	88%	95%	0.09 mg/kg	4.4 mg/kg					
Cc1nc2cccc(CCc3ccccc3)n2c1CC#N				9%	7.2 mg/kg	20%		71%								
Cc1nc2c(CSc3ccccc3)cccn2c1C						29%		31%				6.4 mg/kg				
N#CCc1cnc2c(OCc3ccccc3)cccn12	6%			46%	1 mg/kg	99%		52%	96%							
CCc1nc2c(OCc3ccccc3)cccn2c1CC#N		54%		93%	4 mg/kg	91%	16%		95%							
Cc1nc2c(OCc3cccs3)cccn2c1CC#N			99%	75%	7 mg/kg	96%	26%	90%					17%			
Cc1nc2c(OCc3ccccc3)cccn2c1CO		20%	80%	20%	16 mg/kg	99%		57%	80%							
Cc1nc2c(NCc3ccccc3)cccn2c1CC#N		35%	98%	75%	2 mg/kg	98%	85%		96%		6.7 mg/kg			1.5		
Cc1nc2c(OCc3ccccc3)cccn2c1C(=O)O			4%			0%									inactive	
Cc1nc2c(OCc3ccsc3)cccn2c1CC#N	40%	77%	97%	88%	2 mg/kg	91%	70%									2.7 mg/kg
Cc1nc2c(OCc3ccc(Cl)cc3)cccn2c1CC#N	30%	56%	95%	70%	6.6 mg/kg	90%	29%		58%							
Cc1nc2c(OCc3ccc(C(F)(F)F)cc3)cccn2c1CC#N		27%	59%	25%	3 mg/kg	26%			44%							
Cc1nc2c(CCc3ccccc3)cccn2c1CC#N			96%	83%	7 mg/kg	99%	74%		92%				3%			
Cc1nc2c(OCc3ccccc3)cccn2c1C		0%		26%	10 mg/kg	99%		90%								
Cc1nc2c(OCc3ccccc3)cccn2c1C#N			4%			25%									inactive	
[C-]#[N+]Cc1c(C)nc2c(OCc3ccccc3)cccn12		8%		94%		96%	37%		94%			2.2 mg/kg				
Cc1nc2c(OCc3ccccc3)cccn2c1CC(=O)N(C)C						37%		16%								
Cc1nc2c(OCc3ccccc3)cccn2c1CC(=N)S		34%	62%	60%	7 mg/kg	67%			21%							
